Results as given in ChEMBL document CHEMBL2346629, “Discovery and characterization of novel allosteric FAK inhibitors” (Eur J Med Chem, 2013).

Legend:
[1] = biological target: Cyclin-dependent kinase 4/cyclin D1 (Homo sapiens) (UniProt P11802+P24385); test: Inhibition of CDK4/cyclinD1 (unknown origin) using [gamma-33P]ATP assessed as residual activity at 3 uM; format: protein-complex assay
How it was run: (§1)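 Radiometric profiling across 288 kinases (261 wild-type, 27 mutant), run as an outsourced service. Inhibition read out as [gamma-33P]ATP incorporation into substrate.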

[2] = biological target: Megakaryocyte-associated tyrosine-protein kinase (Homo sapiens) (UniProt P42679); test: Inhibition of CTK (unknown origin) using [gamma-33P]ATP assessed as residual activity at 3 uM
How it was run: (§2)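 Reaction Biology HotSpot radiometric profiling panel of 288 kinases (261 wild-type, 27 mutant). Kinase activity was read out by incorporation of [γ-33P]ATP.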

[3] = biological target: Fibroblast growth factor receptor 1 (Homo sapiens) (UniProt P11362); test: Inhibition of FGFR1 (unknown origin) using [gamma-33P]ATP assessed as residual activity at 3 uM; how it was run: as §2
[4] = biological target: Homeodomain-interacting protein kinase 4 (Homo sapiens) (UniProt Q8NE63); test: Inhibition of HIPK4 (unknown origin) using [gamma-33P]ATP assessed as residual activity at 3 uM
How it was run: (§3)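 Radiometric kinase profiling service covering 288 kinases (261 wild-type, 27 mutant). Inhibition was read as incorporation from [γ-³³P]ATP.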

[5] = tested on: Epidermal growth factor receptor (Homo sapiens), P00533 [L861Q]; test: Inhibition of EGFR L861Q mutant(unknown origin) using [gamma-33P]ATP assessed as residual activity at 3 uM; format: protein assay; how it was run: as §2
[6] = biological target: Tyrosine-protein kinase Lck (Homo sapiens) (UniProt P06239); test: Inhibition of LCK (unknown origin) using [gamma-33P]ATP assessed as residual activity at 3 uM; how it was run: as §3
[7] = tested on: Fibroblast growth factor receptor 2 (Homo sapiens), P21802 [N549H]; test: Inhibition of FGFR2 N549H mutant (unknown origin) using [gamma-33P]ATP assessed as residual activity at 3 uM; how it was run: as §2
[8] = biological target: Macrophage colony-stimulating factor 1 receptor (Homo sapiens) (UniProt P07333); test: Inhibition of FMS (unknown origin) using [gamma-33P]ATP assessed as residual activity at 3 uM; how it was run: as §3
[9] = biological target: G protein-coupled receptor kinase 6 (Homo sapiens) (UniProt P43250); test: Inhibition of GRK6 (unknown origin) using [gamma-33P]ATP assessed as residual activity at 3 uM; how it was run: as §3
[10] = biological target: Cytoplasmic tyrosine-protein kinase BMX (Homo sapiens) (UniProt P51813); test: Inhibition of BMX (unknown origin) using [gamma-33P]ATP assessed as residual activity at 3 uM; how it was run: as §1
[11] = biological target: Serine/threonine-protein kinase 26 (Homo sapiens) (UniProt Q9P289); test: Inhibition of MST4 (unknown origin) using [gamma-33P]ATP assessed as residual activity at 3 uM
[12] = biological target: Serine/threonine-protein kinase 33 (Homo sapiens) (UniProt Q9BYT3); test: Inhibition of STK33 (unknown origin) using [gamma-33P]ATP assessed as residual activity at 3 uM
[13] = biological target: Serine/threonine-protein kinase PAK 1 (Homo sapiens) (UniProt Q13153); test: Inhibition of PAK1 (unknown origin) using [gamma-33P]ATP assessed as residual activity at 3 uM
[14] = biological target: Maternal embryonic leucine zipper kinase (Homo sapiens) (UniProt Q14680); test: Inhibition of MELK (unknown origin) using [gamma-33P]ATP assessed as residual activity at 3 uM
How it was run: (§4)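 Contract radiometric panel screen of 288 kinases (261 wild-type, 27 mutant). Inhibition was read by [gamma-33P]ATP radioactivity incorporation.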

[15] = biological target: Dual specificity tyrosine-phosphorylation-regulated kinase 1B (Homo sapiens) (UniProt Q9Y463); test: Inhibition of DYRK1B (unknown origin) using [gamma-33P]ATP assessed as residual activity at 3 uM; how it was run: as §2
[16] = biological target: Serine/threonine-protein kinase MARK2 (Homo sapiens) (UniProt Q7KZI7); test: Inhibition of MARK2 (unknown origin) using [gamma-33P]ATP assessed as residual activity at 3 uM; how it was run: as §4
[17] = tested on: Mast/stem cell growth factor receptor Kit (Homo sapiens), P10721 [D816H]; test: Inhibition of c-Kit D816H mutant (unknown origin) using [gamma-33P]ATP assessed as residual activity at 3 uM
[18] = biological target: Proto-oncogene tyrosine-protein kinase receptor Ret (Homo sapiens) (UniProt P07949); test: Inhibition of RET (unknown origin) using [gamma-33P]ATP assessed as residual activity at 3 uM
[19] = biological target: Serine/threonine-protein kinase 3 (Homo sapiens) (UniProt Q13188); test: Inhibition of MST2 (unknown origin) using [gamma-33P]ATP assessed as residual activity at 3 uM
[20] = biological target: Discoidin domain-containing receptor 2 (Homo sapiens) (UniProt Q16832); test: Inhibition of DDR2 (unknown origin) using [gamma-33P]ATP assessed as residual activity at 3 uM; how it was run: as §2
[21] = tested on: Epidermal growth factor receptor (Homo sapiens), P00533 [T790M]; test: Inhibition of EGFR T790M mutant (unknown origin) using [gamma-33P]ATP assessed as residual activity at 3 uM; format: protein assay; how it was run: as §2
[22] = biological target: Ephrin type-A receptor 5 (Homo sapiens) (UniProt P54756); test: Inhibition of EPHA5 (unknown origin) using [gamma-33P]ATP assessed as residual activity at 3 uM; how it was run: as §2
[23] = biological target: Ribosomal protein S6 kinase alpha-4 (Homo sapiens) (UniProt O75676); test: Inhibition of MSK2 (unknown origin) using [gamma-33P]ATP assessed as residual activity at 3 uM
[24] = biological target: Serine/threonine-protein kinase Nek1 (Homo sapiens) (UniProt Q96PY6); test: Inhibition of NEK1 (unknown origin) using [gamma-33P]ATP assessed as residual activity at 3 uM
[25] = biological target: Ephrin type-B receptor 1 (Homo sapiens) (UniProt P54762); test: Inhibition of EPHB1 (unknown origin) using [gamma-33P]ATP assessed as residual activity at 3 uM; how it was run: as §2
[26] = tested on: Epidermal growth factor receptor (Homo sapiens), P00533 [L861R,T790M]; test: Inhibition of EGFR […] double mutant (unknown origin) using [gamma-33P]ATP assessed as residual activity at 3 uM; format: protein assay; how it was run: as §2
[27] = biological target: Serine/threonine-protein kinase Nek9 (Homo sapiens) (UniProt Q8TD19); test: Inhibition of NEK9 (unknown origin) using [gamma-33P]ATP assessed as residual activity at 3 uM
[28] = biological target: Tyrosine-protein kinase ITK/TSK (Homo sapiens) (UniProt Q08881); test: Inhibition of ITK (unknown origin) using [gamma-33P]ATP assessed as residual activity at 3 uM; how it was run: as §3
[29] = tested on: Tyrosine-protein kinase ABL1 (Homo sapiens), P00519 [M351T]; test: Inhibition of ABL1 M351T mutant (unknown origin) using [gamma-33P]ATP assessed as residual activity at 3 uM; how it was run: as §1
[30] = tested on: Platelet-derived growth factor receptor alpha (Homo sapiens), P16234 [D842V]; test: Inhibition of PDGFRa D842V mutant (unknown origin) using [gamma-33P]ATP assessed as residual activity at 3 uM
[31] = biological target: Serine/threonine-protein kinase PAK 4 (Homo sapiens) (UniProt O96013); test: Inhibition of PAK4 (unknown origin) using [gamma-33P]ATP assessed as residual activity at 3 uM

Chain of Fibroblast growth factor receptor 2 (Homo sapiens), P21802 [N549H] (P21802 whole entry N549H): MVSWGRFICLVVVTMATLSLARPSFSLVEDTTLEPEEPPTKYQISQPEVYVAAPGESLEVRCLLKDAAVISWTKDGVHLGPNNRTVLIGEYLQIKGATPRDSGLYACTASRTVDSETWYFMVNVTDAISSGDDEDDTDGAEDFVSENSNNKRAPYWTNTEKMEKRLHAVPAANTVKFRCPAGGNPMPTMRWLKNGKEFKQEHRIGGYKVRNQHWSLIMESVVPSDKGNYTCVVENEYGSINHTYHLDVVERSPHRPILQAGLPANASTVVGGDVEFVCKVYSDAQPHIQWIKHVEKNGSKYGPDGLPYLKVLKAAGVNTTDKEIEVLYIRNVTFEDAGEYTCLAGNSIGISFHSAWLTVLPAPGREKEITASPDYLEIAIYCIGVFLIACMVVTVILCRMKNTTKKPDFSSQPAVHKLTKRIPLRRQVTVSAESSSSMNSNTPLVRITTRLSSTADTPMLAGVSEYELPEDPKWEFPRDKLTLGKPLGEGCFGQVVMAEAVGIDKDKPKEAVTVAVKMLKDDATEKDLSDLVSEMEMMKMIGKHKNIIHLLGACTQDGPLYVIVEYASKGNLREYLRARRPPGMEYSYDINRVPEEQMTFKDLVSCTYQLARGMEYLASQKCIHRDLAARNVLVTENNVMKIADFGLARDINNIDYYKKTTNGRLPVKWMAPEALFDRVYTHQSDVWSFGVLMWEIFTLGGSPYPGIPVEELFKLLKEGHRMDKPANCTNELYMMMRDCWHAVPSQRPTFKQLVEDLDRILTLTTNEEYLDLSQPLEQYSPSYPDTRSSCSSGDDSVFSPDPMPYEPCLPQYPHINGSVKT
Chain of Tyrosine-protein kinase Lck (Homo sapiens) (P06239 2-509 limits assumed): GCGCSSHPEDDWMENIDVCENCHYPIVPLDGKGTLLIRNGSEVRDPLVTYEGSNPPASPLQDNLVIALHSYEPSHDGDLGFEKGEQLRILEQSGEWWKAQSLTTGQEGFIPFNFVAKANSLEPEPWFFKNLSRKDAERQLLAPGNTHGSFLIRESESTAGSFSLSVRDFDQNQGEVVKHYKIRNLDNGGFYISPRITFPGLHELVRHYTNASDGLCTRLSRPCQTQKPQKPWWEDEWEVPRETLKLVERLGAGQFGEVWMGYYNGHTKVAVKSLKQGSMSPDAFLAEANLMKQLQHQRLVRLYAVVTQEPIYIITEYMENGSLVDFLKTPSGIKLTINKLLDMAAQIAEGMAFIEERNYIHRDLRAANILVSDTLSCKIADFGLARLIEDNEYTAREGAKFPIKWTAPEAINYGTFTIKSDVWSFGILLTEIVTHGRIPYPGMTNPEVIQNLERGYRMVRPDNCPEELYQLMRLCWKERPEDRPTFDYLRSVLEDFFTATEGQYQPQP
Chain of Serine/threonine-protein kinase Nek1 (Homo sapiens) (Q96PY6 whole entry): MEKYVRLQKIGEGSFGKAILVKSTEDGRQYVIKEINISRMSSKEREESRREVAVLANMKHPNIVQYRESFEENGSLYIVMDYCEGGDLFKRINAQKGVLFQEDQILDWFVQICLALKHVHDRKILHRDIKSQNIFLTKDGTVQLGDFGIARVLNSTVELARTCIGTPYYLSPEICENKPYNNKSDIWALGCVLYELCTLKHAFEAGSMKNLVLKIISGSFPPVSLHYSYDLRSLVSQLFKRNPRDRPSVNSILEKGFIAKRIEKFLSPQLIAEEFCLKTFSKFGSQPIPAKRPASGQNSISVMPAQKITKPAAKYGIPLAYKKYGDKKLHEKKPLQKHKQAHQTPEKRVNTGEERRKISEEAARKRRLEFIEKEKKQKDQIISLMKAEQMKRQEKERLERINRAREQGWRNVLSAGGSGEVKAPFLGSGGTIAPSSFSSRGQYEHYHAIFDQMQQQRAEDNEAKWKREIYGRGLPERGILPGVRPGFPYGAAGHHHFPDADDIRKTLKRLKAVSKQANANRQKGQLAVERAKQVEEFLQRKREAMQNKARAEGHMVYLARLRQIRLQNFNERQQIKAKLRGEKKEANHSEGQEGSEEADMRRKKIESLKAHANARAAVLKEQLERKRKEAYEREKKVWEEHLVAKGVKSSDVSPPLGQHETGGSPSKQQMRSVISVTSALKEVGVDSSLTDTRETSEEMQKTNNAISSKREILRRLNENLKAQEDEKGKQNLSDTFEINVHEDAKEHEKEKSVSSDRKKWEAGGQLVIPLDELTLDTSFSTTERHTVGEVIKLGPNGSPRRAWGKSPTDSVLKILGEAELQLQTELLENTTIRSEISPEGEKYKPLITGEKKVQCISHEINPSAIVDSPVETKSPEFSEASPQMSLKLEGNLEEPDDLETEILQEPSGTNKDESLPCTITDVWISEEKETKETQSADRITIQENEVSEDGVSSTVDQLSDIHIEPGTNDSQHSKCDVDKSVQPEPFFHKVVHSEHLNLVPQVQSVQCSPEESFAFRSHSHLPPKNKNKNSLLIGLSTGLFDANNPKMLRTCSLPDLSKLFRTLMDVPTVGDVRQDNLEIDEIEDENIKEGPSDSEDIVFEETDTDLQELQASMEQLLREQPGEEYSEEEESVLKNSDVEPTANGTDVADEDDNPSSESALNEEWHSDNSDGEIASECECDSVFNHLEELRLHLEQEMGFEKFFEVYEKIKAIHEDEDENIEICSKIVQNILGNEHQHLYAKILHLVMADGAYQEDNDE
Chain of Discoidin domain-containing receptor 2 (Homo sapiens) (Q16832 whole entry, the tested form may be a part): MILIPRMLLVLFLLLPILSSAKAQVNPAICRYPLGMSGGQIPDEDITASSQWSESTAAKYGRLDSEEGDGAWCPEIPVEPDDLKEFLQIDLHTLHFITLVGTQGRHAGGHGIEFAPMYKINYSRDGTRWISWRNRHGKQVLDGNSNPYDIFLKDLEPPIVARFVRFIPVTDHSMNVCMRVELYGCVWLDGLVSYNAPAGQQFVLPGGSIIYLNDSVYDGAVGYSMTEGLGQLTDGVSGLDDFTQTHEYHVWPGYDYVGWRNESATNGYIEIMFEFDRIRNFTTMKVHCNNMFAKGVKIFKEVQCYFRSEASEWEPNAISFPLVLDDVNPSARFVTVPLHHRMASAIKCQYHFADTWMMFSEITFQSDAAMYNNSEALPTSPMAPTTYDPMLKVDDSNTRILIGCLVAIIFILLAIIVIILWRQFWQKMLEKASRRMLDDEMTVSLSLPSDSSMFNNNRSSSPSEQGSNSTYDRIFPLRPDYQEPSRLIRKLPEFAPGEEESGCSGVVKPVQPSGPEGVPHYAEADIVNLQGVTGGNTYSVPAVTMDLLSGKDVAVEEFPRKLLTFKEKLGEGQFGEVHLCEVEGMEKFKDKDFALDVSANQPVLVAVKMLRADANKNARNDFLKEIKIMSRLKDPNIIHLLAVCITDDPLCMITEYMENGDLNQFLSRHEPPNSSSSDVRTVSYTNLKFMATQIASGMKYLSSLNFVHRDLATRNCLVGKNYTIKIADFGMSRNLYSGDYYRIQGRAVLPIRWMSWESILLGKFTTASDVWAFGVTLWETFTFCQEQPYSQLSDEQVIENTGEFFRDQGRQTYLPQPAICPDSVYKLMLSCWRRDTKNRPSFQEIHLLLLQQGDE
Chain of Mast/stem cell growth factor receptor Kit (Homo sapiens), P10721 [D816H] (P10721 whole entry D816H): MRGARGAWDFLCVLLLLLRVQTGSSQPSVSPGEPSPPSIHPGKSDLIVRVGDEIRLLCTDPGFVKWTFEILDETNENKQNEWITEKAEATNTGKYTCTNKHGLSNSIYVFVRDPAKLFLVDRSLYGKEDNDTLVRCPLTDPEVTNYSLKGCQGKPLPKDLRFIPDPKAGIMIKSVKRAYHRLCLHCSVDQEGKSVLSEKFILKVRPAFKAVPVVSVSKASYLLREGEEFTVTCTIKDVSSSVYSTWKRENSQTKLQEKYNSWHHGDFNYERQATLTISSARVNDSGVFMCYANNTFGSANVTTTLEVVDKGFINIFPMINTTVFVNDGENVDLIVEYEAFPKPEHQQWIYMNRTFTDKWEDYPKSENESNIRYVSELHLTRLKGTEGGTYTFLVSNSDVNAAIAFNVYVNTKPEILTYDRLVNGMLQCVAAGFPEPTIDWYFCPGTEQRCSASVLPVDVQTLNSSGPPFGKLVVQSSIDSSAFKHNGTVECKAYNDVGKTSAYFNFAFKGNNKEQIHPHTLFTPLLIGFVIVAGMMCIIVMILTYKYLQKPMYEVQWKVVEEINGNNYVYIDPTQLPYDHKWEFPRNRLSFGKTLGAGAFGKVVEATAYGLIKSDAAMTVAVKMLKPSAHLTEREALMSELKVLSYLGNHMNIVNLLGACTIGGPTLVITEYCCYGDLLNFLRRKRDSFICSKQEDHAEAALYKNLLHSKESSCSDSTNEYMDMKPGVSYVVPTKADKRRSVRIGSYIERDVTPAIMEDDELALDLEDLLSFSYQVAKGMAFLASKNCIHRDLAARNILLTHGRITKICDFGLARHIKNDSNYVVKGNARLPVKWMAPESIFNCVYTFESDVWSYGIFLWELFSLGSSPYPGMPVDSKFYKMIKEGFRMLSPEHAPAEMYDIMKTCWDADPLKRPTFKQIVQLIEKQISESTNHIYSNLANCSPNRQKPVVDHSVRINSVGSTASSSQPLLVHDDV
Chain of Dual specificity tyrosine-phosphorylation-regulated kinase 1B (Homo sapiens) (Q9Y463 whole entry, looked up): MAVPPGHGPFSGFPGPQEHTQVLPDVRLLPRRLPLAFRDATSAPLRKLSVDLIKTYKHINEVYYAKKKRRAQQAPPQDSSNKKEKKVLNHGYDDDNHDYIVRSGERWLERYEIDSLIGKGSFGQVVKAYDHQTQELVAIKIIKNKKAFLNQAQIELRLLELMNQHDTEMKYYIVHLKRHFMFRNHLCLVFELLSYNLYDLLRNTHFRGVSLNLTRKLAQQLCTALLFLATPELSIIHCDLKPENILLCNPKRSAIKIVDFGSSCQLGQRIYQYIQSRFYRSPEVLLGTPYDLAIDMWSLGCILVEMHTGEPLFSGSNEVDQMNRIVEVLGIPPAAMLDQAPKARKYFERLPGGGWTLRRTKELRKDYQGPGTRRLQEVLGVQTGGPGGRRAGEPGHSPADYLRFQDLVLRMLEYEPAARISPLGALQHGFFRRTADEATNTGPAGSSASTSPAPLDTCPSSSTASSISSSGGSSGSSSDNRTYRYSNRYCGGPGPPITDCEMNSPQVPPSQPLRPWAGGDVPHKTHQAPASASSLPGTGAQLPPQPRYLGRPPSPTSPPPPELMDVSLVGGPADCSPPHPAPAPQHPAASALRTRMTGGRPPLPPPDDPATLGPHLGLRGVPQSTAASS

CCc1ccc(-c2ccc3c(c2)-c2[nH]ncc2S(=O)(=O)N3C)cc1
Activity [1]: 89% | Activity [2]: 96% | Activity [3]: 95% | Activity [4]: 91% | Activity [5]: 106% | Activity [6]: 87% | Activity [7]: 102% | Activity [8]: 96% | Activity [9]: 97% | Activity [10]: 93% | Activity [11]: 98% | Activity [12]: 94% | Activity [13]: 80% | Activity [14]: 76% | Activity [15]: 98% | Activity [16]: 91% | Activity [17]: 52% | Activity [18]: 94% | Activity [19]: 78% | Activity [20]: 96% | Activity [21]: 109% | Activity [22]: 90% | Activity [23]: 98% | Activity [24]: 87% | Activity [25]: 80% | Activity [26]: 102% | Activity [27]: 78% | Activity [28]: 88% | Activity [29]: 66% | Activity [30]: 26% | Activity [31]: 97%
